Results on two molecules are retold here after paper PMC3928098 (Leukemia, 2013).

Series [1] has as its system MM.1S cells. The series is described as follows: RNA synthesis assay, [5'-3H]uridine incorporation, MM.1S. It is filed as cell-based, human.
Series [2] concerns cyclin E-CDK2 (K2/E). The settings on record: read-out: IC50 K2/E; in vitro cell-free kinase assay; cited from earlier work.
Series [3] concerns Jak2. The following applies: read-out: IC50 Jak2; in vitro cell-free kinase assay; cited from earlier work.
For series [4], the system named is AMPK. The following applies: read-out: IC50 AMPK; in vitro cell-free kinase assay; cited from earlier work.
Series [5] concerns cyclin D3-CDK6 (K6/D3). The series is described as follows: in vitro cell-free kinase assay, cyclin D3-CDK6. The settings on record: in vitro kinase assays, compared with CDK 1, 2, 3, 4, 5 and 9. In kind it is biochemical.
Series [6] has as its system cyclin B1-CDK1 (K1/B1). The following applies: read-out: IC50 K1/B1; in vitro cell-free kinase assay; cited from earlier work.
Series [7] deals with cyclin T1-CDK9 (K9/T1). The following applies: read-out: IC50 K9/T1; in vitro cell-free kinase assay; cited from earlier work.
Series [8] deals with p-RNAPII S2/S5 in MM cell lines. As to the kind of experiment: western blot of phosphorylated RNAPII S2/S5. The following applies: 0-8h, 25-100nM, all tested MM cell lines, immunoblot. It is filed as cell-based, human. In short, it runs like this:
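MM cell lines were exposed to test compound (0–100 nM) for 1, 4 and 8 h. Whole-cell lysates were run on SDS-PAGE and transferred to nitrocellulose. Blots were probed with phosphospecific antibodies to RNAPII S2/S5 and re-probed for actin, tubulin or GAPDH as loading controls.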
On the technique in general: In western blotting, separated proteins are transferred to a membrane and probed.

The test system of series [9] is cyclin H-CDK7 (K7/H). The settings on record: read-out: IC50 K7/H; in vitro cell-free kinase assay; cited from earlier work.
The test system of series [10] is cyclin H-CDK7 (K7/H). The series is described as follows: in vitro cell-free kinase assay, cyclin H-CDK7. In kind it is biochemical. The following applies: in vitro kinase assays, compared with CDK 1, 2, 3, 4, 5 and 9.
Series [11] deals with miR-21-3p, miR-19a-5p, miR-92a-1-5p in U266 and OPM1 cells. The series is described as follows: TaqMan specific miRNA assays. In kind it is cell-based, human. The settings on record: 50nM for 8h. In short, it runs like this:
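U266, OPM1 and RPMI cells were cultured for 8 h in medium alone or with 50 nM test compound. Total RNA was isolated with a mirVana kit. miR-21-3p, miR-19a-5p and miR-92a-1-5p were quantified with target-specific TaqMan MicroRNA Assays following the manufacturer's protocol.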
(Quantitative PCR measures a nucleic acid by following its amplification.)

Series [12] has as its system MM.1S cells. As to the kind of experiment: NAD+/NADH quantification assay. In kind it is cell-based, human. The settings on record: 50nM. In outline:
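MM.1S cells were cultured with 50 nM test compound and 5 × 10⁵ cells were extracted. For total NAD, extract was incubated with NAD Cycling Mix for 5 min at RT to convert NAD+ to NADH. For NADH, extract was heated at 60°C for 30 min to decompose NAD+. Developer was added for 40 min in the dark and read at 450 nm, in duplicate. Ratio = (NADt − NADH)/NADH.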

Series [13] deals with MM.1S cells. The series is described as follows: DNA synthesis assay, [3H-TdR] uptake. It is filed as cell-based, human. The following applies: BMSCs-stimulated MM.1S cells. In short, it runs like this:
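MM.1S cells (2–3 × 10³/well) were plated alone or with patient-derived BMSCs and exposed to varying test compound concentrations for 8 and 24 h at 37°C. [³H-TdR] ([…]) was pulsed in the last 8 h. Cells were harvested and counted by scintillation. Values are means ±SD of triplicate cultures.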

The nature of series [14]: MM xenograft murine model, body weight and toxicity. In kind it is in vivo, CB-17 SCID mice. In short, it runs like this: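 MM.1S s.c. xenografts in irradiated SCID mice; test compound at 30 or 40 mg/kg, or D5W pH5.2 vehicle, given IV by tail vein daily for 5 days once tumours reached ~100 mg. Body weight and tumour size were recorded every alternate day. Mice were euthanised by CO2 if tumour exceeded 2 cm or ulcerated.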

Series [15] has as its system cyclin E-CDK3 (K3/E). The settings on record: read-out: IC50 K3/E; in vitro cell-free kinase assay; cited from earlier work.
Series [16] has as its system primary tumor cells from MM patients (CD138+). The series is described as follows: MTT viability of primary tumor cells from MM patients. It is filed as cell-based, human. The settings on record: 0-100nM, MTT at 48h. In short, it runs like this:
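Bone marrow mononuclear cells from MM patient aspirates were separated on Ficoll-Hipaque, and plasma cells were purified by anti-CD138 magnetic bead positive selection. Cells were cultured with test compound (0–100 nM) and viability was read by MTT at 48 h (570/630 nm). Values are means ±SD of triplicate cultures.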

Series [17] relates to Fms. The following applies: read-out: IC50 Fms; in vitro cell-free kinase assay; cited from earlier work.
The test system of series [18] is MM.1S cells. The series is described as follows: cell cycle analysis by PI flow cytometry. It is filed as cell-based, human. The settings on record: 50nM, 12h. In outline:
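MM.1S cells (1 × 10⁶) were cultured in medium or with 50 nM test compound for 12 and 24 h, then washed in ice-cold PBS. They were fixed in 100% ethanol for 1 h at 4°C, treated with RNase for 30 min at 37°C, and stained with propidium iodide. Cell cycle profiles were acquired by flow cytometry and modelled for phase distribution.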
In general terms: A flow cytometer gives signals particle by particle.

Series [19] deals with TAK1. The settings on record: read-out: IC50 TAK1; in vitro cell-free kinase assay; cited from earlier work.
For series [20], the system named is cyclin D1-CDK4 (K4/D1). The following applies: read-out: IC50 K4/D1; in vitro cell-free kinase assay; cited from earlier work.
The test system of series [21] is healthy donor PBMCs. As to the kind of experiment: cytotoxicity in healthy donor PBMCs. In kind it is cell-based, human. The settings on record: compared with tumor cells from MM patients, 50nM. In short, it runs like this:
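PBMCs were obtained from healthy volunteer blood by Ficoll-Hipaque gradient separation before exposure to test compound.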

The test system of series [22] is U266, OPM1, and RPMI MM cell lines. The series is described as follows: RNA synthesis assay in p53-mutated MM cell lines. It is filed as cell-based, human. The following applies: 0-100nM, 24h. In short, it runs like this:
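p53-mutant U266, OPM1 and RPMI cells (2–3 × 10³/well) were treated at 37°C with test compound (0–100 nM) for 2 and 24 h. [5′-³H]uridine was then added, and cells were harvested and counted by scintillation. Values are means ±SD of triplicate cultures.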

Series [23] has as its system MM cell lines (MM.1S, MM.1R, H929, U266, OPM1, RPMI). As to the kind of experiment: MTT cell viability assay in MM cell lines. The following applies: Homo sapiens. It is filed as cell-based. In short, it runs like this:
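MM lines were grown in RPMI-1640 with 10% FBS, 2 mM L-glutamine and pen/strep, then treated with test compound (0–100 nM) for 24 and 48 h. MTT was added for 4 h at 37°C and dissolved in acidified isopropanol. Absorbance was read at 570 nm, corrected at 630 nm, with triplicate cultures.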

Series [24] relates to cyclin D3-CDK6 (K6/D3). The following applies: read-out: IC50 K6/D3; in vitro cell-free kinase assay; cited from earlier work.
Series [25] has as its system p53 DNA binding activity in MM.1S cells. The series is described as follows: sequence specific p53 DNA binding assay. It is filed as cell-based, human. The settings on record: 50nM, 4h. In short, it runs like this: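 MM.1S cells were cultured with medium or 50 nM test compound for 1, 4 and 8 h, and nuclear proteins were then isolated. Extracts were incubated overnight in wells coated with dsDNA carrying the p53 response element. Bound p53 was detected with an anti-p53 primary antibody and an HRP-linked secondary, read colorimetrically at 450 nm, in triplicate.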

The test system of series [26] is GSK-3β. The settings on record: read-out: IC50 GSK-3β; in vitro cell-free kinase assay; cited from earlier work.
For series [27], the system named is MM.1S cells xenograft. The series is described as follows: MM xenograft murine model, anti-MM activity. The settings on record: for maximum TGI (%): day 14 following end of treatment. In kind it is in vivo, CB-17 SCID mice. In outline: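 SCID mice were irradiated, then inoculated s.c. in the upper back 24 h later with MM.1S cells (2.5 × 10⁶ in methods; 3 × 10⁶ in 100 uL RPMI in legend). At ~100 mg tumour, mice were randomised to test compound in D5W pH5.2 or D5W vehicle, IV tail vein daily ×5 (n=8, 9, 10). Calipers every other day; volume = ½·L·W². TGI = 100 − T/C%; log10 cell kill from growth delay and doubling time; survival timed from first treatment day.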

The subject of series [28] is p35-CDK5 (K5/p35). The settings on record: read-out: IC50 K5/p35; in vitro cell-free kinase assay; cited from earlier work.
Series [29] concerns MM.1S cells. The series is described as follows: annexin V-PI apoptosis detection. In kind it is cell-based, human. The following applies: 50nM, 12 hours. In outline: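 MM.1S cells (1 × 10⁶) were exposed to 50 nM test compound or medium for 12–24 h. Cells were stained with annexin V-FITC and PI for 15 min, and annexin V+/PI+ apoptotic cells were counted by flow cytometry.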

In series [30] the test system is C-src. The following applies: read-out: IC50 C-src; in vitro cell-free kinase assay; cited from earlier work.
Series [31] relates to MEK1. The following applies: read-out: IC50 MEK1; in vitro cell-free kinase assay; cited from earlier work.
Series [32] deals with p53 knockdown MM.1S cells. The series is described as follows: MTT viability of p53 shRNA knockdown MM.1S. In kind it is cell-based, human. The settings on record: p53 shRNA-transduced MM.1S versus control, MTT 48h. In outline:
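MM.1S cells were transduced with lentiviral shTP53 or empty-vector particles in medium with polybrene (8 μg/ml), and medium was refreshed at 24 h. Infection was checked at 72 h by puromycin (2 μg/ml) sensitivity against parental cells, using MTT. Transduced cells were then exposed to test compound and viability was read by MTT, in triplicate cultures.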

pEC50, pIC50: −log10 of the molar value.

For the molecule `OC[C@H]1OC(n2cnc3cc(Cl)c(Cl)cc32)[C@H](O)[C@@H]1O` (stereo partly drawn) [DRB, 5,6-Dichloro-1—D-ribofuranosylbenzimidazole, reference compound], in [1] (MM.1S, 2h, Suppl. Fig. S3), the “effect on RNA synthesis” value is given as “significantly inhibited RNA synthesis”.
`COCCN1CCN(Cc2ccc(-c3n[nH]c4c3C(=O)c3c(NC(=O)NN5CCOCC5)cccc3-4)cc2)CC1.Cl.Cl` [RGB-286638, 1-(3-{4-[4-(2-Methoxyethyl)-piperazin-1-ylmethyl]-phenyl}-4-oxo-1,4-dihydroindeno[1,2-c]pyrazol-5-yl)-3-morpholin-4-yl-urea dihydrochloride]: the pIC50 was 8.52 in series [2]; 7.30 in series [3]; 7.39 in series [4]; 8.70 in series [6]; 9.00 in [7]; 7.36 in [9]. Besides, the pIC50 was 8.30 in series [15]; 9.00 in series [17]; 8.30 in series [19]; 8.40 in series [20]; 7.00 to 7.30 in series [23] (read-out: IC50, MM cell proliferation); 7.26 in [24]. Moreover, the pIC50 in series [26] is 8.52; in series [28] it was 8.30; in series [30] it was 7.60; in series [31], 7.27. In addition, the “fold less active against CDK 6” value in series [5] came out at 55 fold. Besides, the “effect on p-RNAPII S2/S5” value in series [8] is listed as “rapid downregulation”. Further, in series [10], the “fold less active against CDK 7” value is 44 fold. Moreover, the “miR-21-3p, miR-19a-5p, and miR-92a-1-5p levels” value in series [11] is given as “significantly reduced”. In series [12], this molecule registered an NADH depletion of 50%. In series [12], this molecule yielded an NADt depletion of 30%. Moreover, the “reduction in DNA synthesis” value in series [13] (8h) is recorded as 60%. For the same molecule, the “effect on MM.1S proliferation” value in [13] (24h) was “complete block”. Also, the “maximum percentage of body weight (BW) loss” value in series [14] (30mg/kg dosage schedule, day 5) is 8.4%; in series [14] (40 mg/kg dosing, day 15) it was 9.9%. Further, in series [14] (30 and 40 mg/kg IV daily for 5 days), the toxic deaths entry was “No toxic deaths”. The “cytotoxicity in primary tumor cells from MM patients” value in series [16] is recorded as “comparable cytotoxicity to MM cell lines”. Moreover, the “effect on cell cycle” value in series [18] is “G1 and G2/M cell cycle arrest”. In addition, the “cytotoxicity in healthy donor PBMCs” value in [21] is given as “less cytotoxicity”. Further, in series [22], the “effect on RNA synthesis” value was “significant inhibition”. Also, the pEC50 (usually −log10 of the EC50, conventionally taken in molar units) in [23] (48 h, read-out: EC50, viability by MTT assay) was 7.15 to 7.70. In series [1] (BMSCs-stimulated MM.1S cells, 8h), the “reduction of total level of transcripts” value is recorded as ~ 50%. The effect on transcription result in series [1] (BMSCs-stimulated MM.1S cells, 24h) is “blocked transcription”. The “reduction of RNA synthesis” value in [1] (MM.1S, 50nM or 100nM, two hours) worked out at 50%. Also, in series [25], the “p53 sequence specific DNA binding” value is listed as “increased p53 DNA binding”. Moreover, the entries for the “maximum TGI (%)” value in [27] (30 mg/kg IV daily for 5 days) and in [27] (40 mg/kg IV daily for 5 days) were 85.06% and 86.34%, respectively. The “log10 cell kill (LCK Td: 4.5 days)” value in series [27] (both treated groups (30 mg/kg and 40 mg/kg IV, 5 days)) was found to be 1.6. Moreover, in [27] (both treated groups (30 and 40 mg/kg), controls day 24), the “survival, first death” value worked out at 43 days. The “apoptotic MM cells, Annexin/PI staining” value in [29] turned out to be 25%. For the same molecule, the “cells rescued from RGB-286638-induced cell death by p53 knockdown” value in series [32] came to 14%.
